From ChEMBL document CHEMBL4715754, “Slowing down fat digestion and absorption by an oxadiazolone inhibitor targeting selectively gastric lipolysis” (2016) come the findings set out here.

A word on the inhibition: it is the change of the read-out against control, counted positive when it falls.

The structures appear in SMILES notation. Bounds are passed on as bounds.

Assay [1] deals with T1, Pancreatic triacylglycerol lipase (Sus scrofa) (UniProt P00591).
T1 sequence (whole entry): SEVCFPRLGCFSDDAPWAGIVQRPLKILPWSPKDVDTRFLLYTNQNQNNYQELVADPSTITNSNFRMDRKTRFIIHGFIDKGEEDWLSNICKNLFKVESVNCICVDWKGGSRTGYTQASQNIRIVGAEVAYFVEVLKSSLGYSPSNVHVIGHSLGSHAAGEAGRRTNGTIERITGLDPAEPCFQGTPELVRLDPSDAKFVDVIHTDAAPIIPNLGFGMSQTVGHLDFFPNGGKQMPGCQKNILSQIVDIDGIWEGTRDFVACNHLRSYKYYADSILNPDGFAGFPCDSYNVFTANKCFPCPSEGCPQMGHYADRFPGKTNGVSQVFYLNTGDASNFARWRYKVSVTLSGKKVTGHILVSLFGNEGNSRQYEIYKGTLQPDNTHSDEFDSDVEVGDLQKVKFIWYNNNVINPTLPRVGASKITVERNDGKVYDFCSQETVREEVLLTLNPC
Put plainly: Inhibition of porcine pancreatic lipase at 400:1 molar excess compound concentration preincubated for 30 mins at 25 degreeC relative to control. The method, boiled down:
(§1)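 Pancreatic lipase from human pancreatic juice (54 µg/mL HPL stock) or porcine pancreatic extract (32 µg/mL PPL stock) was held in 10 mM MES pH 7.0, 150 mM NaCl. It was pre-incubated with inhibitor from DMSO stock for 30 min at 25 °C with 4 mM NaTDC at varied molar excess. Residual activity was read by pH-stat on tributyrin at 37 °C, pH 8.0, with 2 mM CaCl₂ and 4 mM NaTDC. x_I50 was taken from residual activity; DMSO-only controls were run.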

For assay [2], the target named is T1, Pancreatic triacylglycerol lipase (Sus scrofa). Description: Inhibition of porcine pancreatic lipase preincubated for 30 mins at 25 degreeC. The method, boiled down:
as §1

Assay [3] has as its target T2, Pancreatic triacylglycerol lipase (Homo sapiens) (UniProt P16233).
T2 sequence (whole entry): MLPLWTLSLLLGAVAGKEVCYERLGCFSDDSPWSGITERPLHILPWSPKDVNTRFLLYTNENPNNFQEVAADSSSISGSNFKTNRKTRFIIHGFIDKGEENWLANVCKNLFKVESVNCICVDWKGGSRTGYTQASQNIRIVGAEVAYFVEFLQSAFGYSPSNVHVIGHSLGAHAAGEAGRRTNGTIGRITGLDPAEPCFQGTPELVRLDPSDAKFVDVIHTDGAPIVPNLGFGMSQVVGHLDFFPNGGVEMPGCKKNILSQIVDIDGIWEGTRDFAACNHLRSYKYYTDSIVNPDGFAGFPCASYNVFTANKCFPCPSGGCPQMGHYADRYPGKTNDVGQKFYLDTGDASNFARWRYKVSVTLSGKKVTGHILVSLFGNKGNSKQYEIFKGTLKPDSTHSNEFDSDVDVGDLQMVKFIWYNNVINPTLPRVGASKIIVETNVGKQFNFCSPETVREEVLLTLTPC
Put plainly: Inhibition of human pancreatic lipase at 400:1 molar excess compound concentration preincubated for 30 mins at 25 degreeC relative to control. The method in brief:
as §1

Assay [4] has as its target T2, Pancreatic triacylglycerol lipase (Homo sapiens). Description: Inhibition of human pancreatic lipase preincubated for 30 mins at 25 degreeC. The method, boiled down: as §1
The target in assay [5] is T3, Gastric triacylglycerol lipase (Canis lupus familiaris) (UniProt P80035).
T3 sequence (whole entry): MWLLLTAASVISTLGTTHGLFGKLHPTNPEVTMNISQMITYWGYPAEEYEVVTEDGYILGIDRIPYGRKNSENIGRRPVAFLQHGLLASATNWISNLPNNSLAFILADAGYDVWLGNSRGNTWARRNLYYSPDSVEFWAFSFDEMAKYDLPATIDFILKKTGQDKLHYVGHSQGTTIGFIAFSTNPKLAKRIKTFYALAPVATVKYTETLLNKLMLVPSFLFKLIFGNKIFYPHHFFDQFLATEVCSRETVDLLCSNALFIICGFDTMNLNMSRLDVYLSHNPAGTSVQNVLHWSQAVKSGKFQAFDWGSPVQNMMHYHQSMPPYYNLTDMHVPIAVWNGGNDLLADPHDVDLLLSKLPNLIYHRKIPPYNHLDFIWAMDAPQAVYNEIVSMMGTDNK
Description: Inhibition of recombinant dog gastric lipase preincubated for 1 hr at 25 degreeC.

For assay [6], the species on record is Homo sapiens. Description: Inhibition of human pancreatic carboxylesterase preincubated for 1 hr at 25 degreeC.
For assay [7], the target named is T4, Gastric triacylglycerol lipase (Rattus norvegicus) (UniProt P04634).
T4 sequence (whole entry): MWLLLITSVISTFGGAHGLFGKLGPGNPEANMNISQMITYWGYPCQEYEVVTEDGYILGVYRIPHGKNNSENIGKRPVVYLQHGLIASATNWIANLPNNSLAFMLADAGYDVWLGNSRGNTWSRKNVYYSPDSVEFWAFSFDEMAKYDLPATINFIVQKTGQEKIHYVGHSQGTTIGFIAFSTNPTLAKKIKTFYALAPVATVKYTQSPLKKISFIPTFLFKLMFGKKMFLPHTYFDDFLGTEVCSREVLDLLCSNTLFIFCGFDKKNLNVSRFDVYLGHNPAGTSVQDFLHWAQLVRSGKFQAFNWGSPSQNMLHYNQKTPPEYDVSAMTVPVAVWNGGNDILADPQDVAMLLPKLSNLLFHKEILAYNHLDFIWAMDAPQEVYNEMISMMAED
Put plainly: Inhibition of rat lingual lipase preincubated for 1 hr at 25 degreeC. The method, boiled down:
(§2)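 Enzyme pre-incubated with inhibitor (DMSO stock) at fixed molar excess for 1 h at 25 °C without substrate: hCEH x_I=4 (1 mM NaTDC assay), RLL and DGL x_I=20 with 4 mM NaTDC, GPLRP2 x_I=2 with 2 mM NaTDC. Residual activity sampled at intervals by pH-stat on tributyrin emulsion at 37 °C; t1/2 taken at 50% residual activity. DMSO-only controls; at least triplicate.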

Assay [8] has as its target T3, Gastric triacylglycerol lipase (Canis lupus familiaris). Description: Inhibition of recombinant dog gastric lipase assessed as residual activity by measuring half-inactivation time at 20:1 molar excess compound concentration preincubated for 1 hr at 25 degreeC. The method, boiled down:
as §2

Assay [9] is filed under the species Homo sapiens. Put plainly: Inhibition of human pancreatic carboxylesterase assessed as residual activity by measuring half-inactivation time at 4:1 molar excess compound concentration preincubated for 1 hr at 25 degreeC. The method in brief: as §2
The subject of assay [10] is Rattus norvegicus. Put plainly: Inhibition of lipolysis in mesenteric lymph duct-cannulated Wistar rat model assessed as initial velocity of fatty acid output at 5.3 mg/kg supplemented with olive oil emulsion and measured after 24 hrs (reference value: 12.3 +/- 0.46 mg/ml/h). The assay is classed as functional.
Assay [11] has as its system Rattus norvegicus. Description: Inhibition of lipolysis in mesenteric lymph duct-cannulated Wistar rat model assessed as Tmax for maximum fatty acid concentration at 5.3 mg/kg supplemented with olive oil emulsion and measured after 24 hrs (reference value: 6 hrs). In kind it is functional, organism-based. The method, boiled down:
(§3)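 Male Wistar rats (8 weeks, 300-350 g), fat-free diet 24 h, mesenteric lymph duct cannulated under ketamine/xylazine. Given 0.8 mL olive oil emulsion (530 mg fatty acids) premixed with inhibitor at 5.3 mg/kg by mouth, then 0.5 mL water. Lymph collected over 24 h; total fatty acids by GC-FID of methyl esters. 7 rats per group; one-way ANOVA with Fisher's test.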

Assay [12] relates to Rattus norvegicus. Put plainly: Inhibition of lipolysis in mesenteric lymph duct-cannulated Wistar rat model assessed as decrease in intestinal lipid absorption at 5.3 mg/kg supplemented with olive oil emulsion and measured after 24 hrs relative to control. The assay is classed as functional. Also on record: scale not given: the % may be the effect or the level left. The method in brief: as §3

Take `O=c1oc(OCCOCc2ccccc2)nn1-c1cccc(Oc2ccccc2)c1`: the inhibition was found to be 13.2% in assay [1] and 19.3% in assay [3]. The XI50 in [2] is > 400 molar excess; in assay [4], > 400 molar excess; in assay [5] it was 0.5 molar excess; in [6], 1.42 molar excess; in [7] it was 1.43 molar excess. The T1/2 came out at 1.68 min in assay [8] and 1.31 min in assay [9]. Also, in assay [10], the V0 was determined as 9.8 mg/mL/h. In assay [11], the Tmax amounted to 300 min. Also, in [12], the Activity is on record as -24%.
With `CCCCCCCCCCC[C@@H](C[C@@H]1OC(=O)[C@H]1CCCCCC)OC(=O)[C@@H](CC(C)C)NC=O`, the inhibition in [1] is 93.1%; in [3], 91.5%. Also, the XI50 was 1.35 molar excess in assay [2]; 11.1 molar excess in assay [4]; 5.6 molar excess in assay [5]; 0.78 molar excess in assay [6]; 0.7 molar excess in assay [7]. The T1/2 is 0.59 min in [8] and 0.52 min in assay [9]. Besides, the V0 in [10] came out at 4.4 mg/mL/h. For the same compound, in assay [11], the Tmax was determined as 360 min. In addition, in [12], the Activity is given as -70.9%.
